# High-throughput results: PubChem BioAssay, several laboratories
# Rows were chosen to be rich in hits. Some 2.9% of all compounds tested hit in one or more screens of this group.
# EBNA-1 inhibitor: EBNA-1 DNA-binding inhibitors, primary screen, biochemical, fluorescence polarization; inhibition, % at 14.8 µM; hit rate 0.34% among 300,000; AID 1950, 2009; in the data active = inhibition above about 28%
# ZTA counter: counter-screen for EBNA-1 inhibitors: inhibitors of Epstein-Barr virus ZTA; inhibition, % at 11 µM; hit rate 0.15% among 320,000; P03206; ZTA-DNA binding, fluorescence polarization; in the data active = inhibition above about 33%
# Apaf-1 inh: inhibitors of human Apaf-1 apoptosome, primary screen, biochemical, DEVD-Rh110 fluorescence, uHTS; Apoptotic protease-activating factor 1 (Homo sapiens), O14727; reconstituted apoptosome caspase-3 activity; inhibition, % at 20 µM; hit rate 0.71% among 330,000; active = inhibition of at least 40% at 20 µM;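 also: plate controls were DMSO wells for no effect and DEVD-CHO caspase inhibitor wells for full effect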
#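 System – cell-free apoptosome with Apaf-1, procaspase-3 and caspase-9 · Buffer or medium – pH 7.5 Hepes buffer with CHAPS, BSA, DTT · Also added – cytochrome c with DEVD-Rh110 · Times – 30 min compound preincubation, 50 min activation, room temperature · Technique – Rh110 fluorescence intensity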
# UBC13 polyUb: UBC13 polyubiquitin chain formation inhibitors, primary screen, biochemical, TR-FRET, uHTS; hit rate 0.47% among 330,000; inhibition, % at 20 µM; Ubiquitin-conjugating enzyme E2 N (Homo sapiens), P61088; in the data active = inhibition above about 45%, passing the limit was not always enough
# PfM18AAP inh: PfM18AAP inhibitors, malaria aminopeptidase, primary screen, biochemical, QFRET, recombinant enzyme; M18 aspartyl aminopeptidase (Plasmodium falciparum 3D7); H-Glu-NHMec fluorogenic cleavage; inhibition, % at 7.35 µM; hit rate 1.2% among 290,000; AID 1822, 2009;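 active = inhibition above the campaign mean inhibition over all tested compounds plus 3 SD, cut at about 28% in these data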;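 also: 0% = plate median of test compound wells and 100% = 2 mM ZnCl2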
# PfG6PD inh: PfG6PD enzyme inhibitors, primary screen, biochemical, fluorescence intensity, uHTS; PfGluPho enzyme, NADPH resazurin-diaphorase fluorescence; hit rate 0.78% among 350,000; glucose-6-phosphate dehydrogenase-6-phosphogluconolactonase (Plasmodium falciparum 3D7); inhibition, % at 20 µM;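 active = inhibition reaching at least a set limit at 20 µM in the primary screen, cut at about 59% in these data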;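 also: 0% = DMSO wells with substrate and 100% = DMSO wells lacking glucose-6-phosphate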
# Apaf-1 inh conf: Apaf-1 inhibitors, single-dose retest, confirmation, biochemical, fluorescence, DEVD-Rh110, 20 µM; shares compounds with Apaf-1 inh; AID 504614, 2011; reconstituted apoptosome, caspase-3 DEVD-Rh110 fluorescence; hit rate 25% among 1,800; inhibition, % at 20 µM;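 active = mean inhibition of at least 40% at 20 µM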;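 also: plate controls were DMSO wells for no effect and DEVD-CHO caspase inhibitor control wells for full effect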
# Rh110 interf inh: Rh110 fluorescence interference by putative Apaf-1 inhibitors, confirmation, artefact control for Apaf-1 inhibitor project, biochemical, 20 µM. shares compounds with Apaf-1 inh. quenched caspase reaction. activation (fluorescence interference), % at 20 µM. 1,800 tested, under 10 active;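 active = signal rise of 40% or more at 20 µM, treated as a fluorescence artifact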
# Fluor interf inh: fluorescence interference of Apaf-1 inhibitor hits, dose response, artefact control for Apaf-1 inhibitor project; shares compounds with Apaf-1 inh; fluorescence interference counterscreen, Apaf-1 assay format; IC50, µM; 460 tested, under 10 active; call rule not given here
# Active calls of the source: *; / = no result shown; ! = not confirmed by another sample.
SMILES,EBNA-1 inhibitor,ZTA counter,Apaf-1 inh,UBC13 polyUb,PfM18AAP inh,PfG6PD inh,Apaf-1 inh conf,Rh110 interf inh,others
Cc1ccc(C(=O)N/N=C/c2ccc(-c3ccc(Br)cc3[N+](=O)[O-])o2)o1,1,8,42*,-38,8,51,27,-5,
S=C(Nc1cccnc1)Nc1cccc2cnccc12,-5,4,86*,-40,18,28,16,1,
CN1c2cccc3cccc(c23)N(C)C1c1cccs1,-12,1,8,-3,11,19,/,/,
Cc1[nH]n(-c2ccccc2)c(=O)c1C(C[N+](=O)[O-])c1ccc(Br)cc1 (stereo unspecified),6,-1,87*,-42,30*,2,96*,16,Fluor interf inh=>100
CCN1CCN(CCC(=O)Nc2ccc(Br)cc2)CC1,-7,7,8,1,-2,-14,/,/,
CC(C)(C)OC(=O)N1CCC(c2c(C(=O)N3CCN(C(=O)c4ccco4)CC3)cnn2-c2cccc(Cl)c2)CC1,-15,-27,10,-3,-2,3,/,/,
CC(Sc1nc2cc([N+](=O)[O-])ccc2n1-c1ccc(F)cc1)C(=O)NCc1ccc2c(c1)OCO2 (stereo unspecified),6,-17,16,-4,12,57,/,/,
O=C(c1cc(-c2ccc(Cl)cc2)n(-c2ccc(Cl)c(Cl)c2)n1)N1CCOCC1,-2,3,21,4,-2,31,/,/,
O=C(c1cccc(S(=O)(=O)NCc2ccccc2)c1)N1CCN(c2cccc(C(F)(F)F)c2)CC1,-2,8,44*,19,-1,13,40,2,
COc1cc2c(cc1OC)CN(Cc1cc(=O)n3c(-c4ccccc4)csc3n1)CC2,3,8,42*,-8,-9,23,11,8,
Nc1nc(N=Nc2ccc(O)cc2)cc(=O)[nH]1,/,/,/,/,/,-3,/,/,
CN1CCN(c2nc3ccccc3nc2C(C#N)S(=O)(=O)c2ccccc2)CC1 (stereo unspecified),0,18,-13,4,7,4,/,/,
CCCOc1ccc(C(=O)NNC(=S)NC(=O)c2ccccc2)cc1,5,0,14,-22,-5,-24,/,/,
Cc1cccc(S(=O)(=O)C(C#N)c2nc3ccccc3nc2N2CCCC2)c1 (stereo unspecified),10,10,55*,-38,5,50,20,5,
COC(=O)CCCC1=CC2=C(c3ccccc3)C(=O)C(C)(OC(=O)C3CCCC3)C(=O)C2=CN1CC(C)C (stereo unspecified),2,2,41*,-47,/,16,19,4,
O=C1Cc2ccccc2C(=O)N1CCc1ccccc1,4,24,79*,-25,0,-7,95*,5,Fluor interf inh=>100
CC(C)c1ccc(NC2CCCN(C(=O)CC3CCCC3)C2)cc1 (stereo unspecified),-12,0,13,2,18,-6,/,/,
Clc1cccc(CSc2nnc(-c3ccccn3)n2Cc2ccco2)c1,-14,-5,42*,-12,-75,32,14,1,
O=c1[nH]c(C2CCN(S(=O)(=O)c3ccc(C(F)(F)F)cc3)CC2)nc2c1nnn2Cc1ccc(F)cc1,10,-16,41*,0,3,14,30,-10,
CCOC(=O)CNC(=O)Cn1cnc2c(nnn2-c2cccc(OC)c2)c1=O,/,/,-2,-2,-3,-9,/,/,
Nc1c(C(=O)NCc2ccco2)c2nc3ccccc3nc2n1CCc1ccccc1F,16,20,61*,-24,15,25,34,18,
O=C(N/N=C\c1ccc(-c2ccccc2[N+](=O)[O-])o1)C1COc2ccccc2O1 (stereo unspecified),-2,-6,79*,-32,9,8,8,-3,
Cc1ccc(C2=NNC(=Nc3ccc(F)cc3)SC2)cc1,/,/,/,/,-18,9,/,/,
O=C(O)CCCNc1cc(N2CCN(C(=O)c3ccco3)CC2)c2noc3c2c1C(=O)c1ccccc1-3,81*,149*,60*,-137,26,35,28,1,
Cc1ccc(S(=O)(=O)N2C[C@@H]3CCCC[C@@H]3[C@@H](C)[C@H]2CC(=O)c2ccccc2)cc1,/,/,21,/,/,7,/,/,
SMILES,EBNA-1 inhibitor,ZTA counter,Apaf-1 inh,UBC13 polyUb,PfM18AAP inh,PfG6PD inh,Apaf-1 inh conf,Rh110 interf inh,others
C=CCN(CC=C)Cc1c(O)ccc2c1oc(=O)c1ccccc12,-6,18,47*,25,20,30,41*,3,Fluor interf inh=>100
NC(=O)[C@@H]1CCCCNc2c(F)cc([N+](=O)[O-])cc2C(=O)N[C@@H](CCCN=C(N)N)C(=O)NCC(=O)N1,-6,5,-2,24,2,-9,/,/,
Cc1oc2c(c1C(=O)O)C(=O)c1ccccc1C2=O,0,-9,79*,-56,7,32,69*,-1,Fluor interf inh=>100
Fc1ccccc1CSc1ncn[nH]1,2,-16,2,5,12,-2,/,/,
CN1CCN(c2ccc(NC(=O)c3cc(S(N)(=O)=O)ccc3N3CCOCC3)cc2)CC1,/,-2,40*,8,/,5,5,8,
CCOc1ccc(S(=O)(=O)Nc2ccc(C(=O)N(CC)CC(=O)NCc3cccs3)cc2)cc1,/,/,/,/,/,-7,/,/,
Cc1ccc(C(=O)OCC(=O)NC2CCCC2)cc1,0,-4,-1,4,-1,0,/,/,
CC1(C)NC(=O)N(CC(=O)N2CCC(Cc3ccccc3)CC2)C1=O,-4,10,1,1,1,-2,/,/,
COc1ccc(-c2c(-c3ccccc3OC)sc3ccccc23)cc1OC,12,-5,7,22,-5,19,/,/,
O=C(NNC(=O)c1ccccc1O)c1ccco1,-12,-2,-3,-4,19,-29,/,/,
COc1cccc(N=Nc2c(C)[nH]n(-c3ccccc3)c2=O)c1,0,6,9,-34,5,8,/,/,
Cc1ccc(N2CCN(S(=O)(=O)c3cccs3)CC2C)cc1 (stereo unspecified),-14,-14,62*,-4,-2,6,15,9,
COc1cc(/C=C2\C(=O)N(CCC#N)N=C2C)c(Br)cc1OC(C)C,-5,-25,79*,-1,16,4,28,0,
CC1=NN(c2ccc(C)cc2)C(=O)/C1=C\c1ccc(Br)s1,7,26,89*,-8,4,-6,18,5,
COc1cc2c(C#N)c(N3CCCC3)nc(N)c2c(N)n1,3,-7,84*,-27,5,20,49*!,11,
CCC(C)Sc1cccc(-c2nc3cc(C)ccn3c2NC2CCCCC2)c1 (stereo unspecified),/,/,41*,28,/,8,15,-16,
COc1ccc(-c2cc(C)no2)cc1S(=O)(=O)NCc1ccc(OC(C)C)cc1,4,-14,8,0,3,-5,/,/,
O=C(NCCCO)C(=O)NCC1OCCCN1S(=O)(=O)c1cccs1 (stereo unspecified),-5,-10,-3,-1,5,3,/,/,
